Measurements reported in ChEMBL document CHEMBL4400511, “Benzothiopyranoindole- and pyridothiopyranoindole-based antiproliferative agents targeting topoisomerases” (2019).
The source made the active and inactive calls. No cut-off for these calls is given here.

Assays:
[1] = molecular target: DNA topoisomerase 2-alpha (Homo sapiens) (UniProt P11388); experiment: Poison activity at recombinant human topoisomerase-2 assessed as stabilization of covalent topo-2-DNA cleavage complex by measuring linear DNA formation up to 50 uM using supercoiled pBR322 DNA as substrate after 60 mins by agarose gel electrophoresis method
Summary of the method: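 Cleavable-complex assay: supercoiled pBR322 DNA was incubated with Topo II, with or without compound at a series of µM concentrations. Enzyme-mediated linear DNA marks cleavage-complex stabilisation. Reference poison is 10 µM m-AMSA.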

MSTO-211H = experiment: Growth inhibition in human MSTO-211H cells after 72 hrs by trypan blue dye-based assay; format: functional
Summary of the method: (§1)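 Three human tumour lines were used: HeLa (cervix adenocarcinoma), A-431 (epidermoid/squamous carcinoma) and MSTO-211H (biphasic mesothelioma). GI50 is the µM concentration giving 50% cell death relative to the untreated control culture. Ellipticine was run as reference.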

HeLa [2] = experiment: Induction of apoptosis in human HeLa cells assessed as necrotic cells at 20 uM after 18 hrs by Annexin-V-FITC/propidium iodide staining based flow cytometric analysis (reference value: 0.7%); format: functional
Summary of the method: (§2)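 HeLa cells were incubated 18 h without compound (control) or at 20 and 80 µM. They were stained with FITC-annexin V and propidium iodide and analysed by dual-parameter flow cytometry. Cells were scored as viable, early apoptotic, late apoptotic or necrotic.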

[3] = molecular target: T1, DNA topoisomerase 1 (Homo sapiens) (UniProt P11387); experiment: Poison activity at recombinant human topoisomerase-1 assessed as stabilization of covalent topo-1-DNA cleavage complex by measuring nicked DNA formation using supercoiled pBR322 DNA as substrate after 60 mins by agarose gel electrophoresis method
T1 sequence (whole entry): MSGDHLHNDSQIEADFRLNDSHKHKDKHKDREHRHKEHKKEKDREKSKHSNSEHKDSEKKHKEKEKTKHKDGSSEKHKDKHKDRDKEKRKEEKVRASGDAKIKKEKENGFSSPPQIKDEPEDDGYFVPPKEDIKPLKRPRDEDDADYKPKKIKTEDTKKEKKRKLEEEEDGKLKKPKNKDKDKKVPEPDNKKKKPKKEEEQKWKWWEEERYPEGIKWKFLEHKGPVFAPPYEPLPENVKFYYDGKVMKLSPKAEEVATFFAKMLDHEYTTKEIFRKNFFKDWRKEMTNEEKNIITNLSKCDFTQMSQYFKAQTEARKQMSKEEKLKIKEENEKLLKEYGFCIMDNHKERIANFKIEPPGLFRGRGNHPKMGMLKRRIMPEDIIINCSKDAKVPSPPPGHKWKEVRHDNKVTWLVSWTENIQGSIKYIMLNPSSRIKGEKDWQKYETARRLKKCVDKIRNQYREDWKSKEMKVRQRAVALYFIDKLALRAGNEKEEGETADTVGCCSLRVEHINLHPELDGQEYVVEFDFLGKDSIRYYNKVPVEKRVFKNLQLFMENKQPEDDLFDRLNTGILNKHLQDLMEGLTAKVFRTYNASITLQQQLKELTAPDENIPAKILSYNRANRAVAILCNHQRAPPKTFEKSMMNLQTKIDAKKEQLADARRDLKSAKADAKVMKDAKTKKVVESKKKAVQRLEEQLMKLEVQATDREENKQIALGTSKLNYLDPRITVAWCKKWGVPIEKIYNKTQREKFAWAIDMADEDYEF
Summary of the method: (§3)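 Cleavable-complex assay: supercoiled pBR322 DNA was incubated with Topo I, with or without compound at a series of µM concentrations. Nicked DNA formation marks covalent complex stabilisation. Reference is 0.5 µM camptothecin.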

[4] = molecular target: T1, DNA topoisomerase 1 (Homo sapiens); experiment: Poison activity at recombinant human topoisomerase-1 assessed as stabilization of covalent topo-1-DNA cleavage complex by measuring nicked DNA formation at 0.5 to 50 uM using supercoiled pBR322 DNA as substrate after 60 mins by agarose gel electrophoresis method; summary of the method: as §3
A-431 = experiment: Growth inhibition in human A431 cells after 72 hrs by trypan blue dye-based assay; format: functional; details: A-431, 72 h; summary of the method: as §1
[5] = molecular target: DNA topoisomerase 2-alpha (Homo sapiens) (UniProt P11388); experiment: Inhibition of recombinant human topoisomerase 2alpha assessed as decrease in relaxation of supercoiled pBR322 DNA after 60 mins by ethidium bromide staining based agarose gel electrophoresis method
Summary of the method: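 Topo II was incubated with supercoiled pBR322 DNA, with or without compound at a series of µM concentrations. Read-out is topoisomer formation from supercoiled DNA on a gel. Reference is 10 µM m-AMSA.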

HeLa [6] = experiment: Induction of apoptosis in human HeLa cells assessed as necrotic cells at 80 uM after 18 hrs by Annexin-V-FITC/propidium iodide staining based flow cytometric analysis (reference value: 0.7%); format: functional; summary of the method: as §2
Salmon testes DNA = experiment: Binding affinity to salmon DNA at compound to DNA ratio of 0.02 to 0.04 by linear flow dichroism analysis; format: nucleic-acid assay; details: Salmonidae
HeLa [7] = experiment: Induction of apoptosis in human HeLa cells assessed as viable cells at 80 uM after 18 hrs by Annexin-V-FITC/propidium iodide staining based flow cytometric analysis (reference value: 91.6%); format: functional; details: read-out: Activity; summary of the method: as §2
HeLa [8] = experiment: Induction of apoptosis in human HeLa cells assessed as early apoptotic cells at 80 uM after 18 hrs by Annexin-V-FITC/propidium iodide staining based flow cytometric analysis (reference value: 5.6%); format: functional; summary of the method: as §2
HeLa [9] = experiment: Induction of apoptosis in human HeLa cells assessed as early apoptotic cells at 20 uM after 18 hrs by Annexin-V-FITC/propidium iodide staining based flow cytometric analysis (reference value: 5.6%); format: functional; summary of the method: as §2
HeLa [10] = experiment: Induction of apoptosis in human HeLa cells assessed as late apoptotic cells at 80 uM after 18 hrs by Annexin-V-FITC/propidium iodide staining based flow cytometric analysis (reference value: 2.2%); format: functional; summary of the method: as §2
HeLa [11] = experiment: Growth inhibition in human HeLa cells after 72 hrs by trypan blue dye-based assay; format: functional; summary of the method: as §1
HeLa [12] = experiment: Induction of apoptosis in human HeLa cells assessed as late apoptotic cells at 20 uM after 18 hrs by Annexin-V-FITC/propidium iodide staining based flow cytometric analysis (reference value: 2.2%); format: functional; summary of the method: as §2
HeLa [13] = experiment: Induction of apoptosis in human HeLa cells assessed as viable cells at 20 uM after 18 hrs by Annexin-V-FITC/propidium iodide staining based flow cytometric analysis (reference value: 91.6%); format: functional; details: read-out: Activity; summary of the method: as §2
[14] = molecular target: T1, DNA topoisomerase 1 (Homo sapiens); experiment: Inhibition of recombinant human topoisomerase 1 assessed as decrease in relaxation of supercoiled pBR322 DNA after 60 mins by ethidium bromide staining based agarose gel electrophoresis method
Summary of the method: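 Human recombinant Topo I was incubated with supercoiled pBR322 DNA, with or without compound at a series of µM concentrations. Read-out is the number of relaxed topoisomers formed.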

DNA topoisomerase 2-alpha (Homo sapiens), sequence (P11388 whole entry): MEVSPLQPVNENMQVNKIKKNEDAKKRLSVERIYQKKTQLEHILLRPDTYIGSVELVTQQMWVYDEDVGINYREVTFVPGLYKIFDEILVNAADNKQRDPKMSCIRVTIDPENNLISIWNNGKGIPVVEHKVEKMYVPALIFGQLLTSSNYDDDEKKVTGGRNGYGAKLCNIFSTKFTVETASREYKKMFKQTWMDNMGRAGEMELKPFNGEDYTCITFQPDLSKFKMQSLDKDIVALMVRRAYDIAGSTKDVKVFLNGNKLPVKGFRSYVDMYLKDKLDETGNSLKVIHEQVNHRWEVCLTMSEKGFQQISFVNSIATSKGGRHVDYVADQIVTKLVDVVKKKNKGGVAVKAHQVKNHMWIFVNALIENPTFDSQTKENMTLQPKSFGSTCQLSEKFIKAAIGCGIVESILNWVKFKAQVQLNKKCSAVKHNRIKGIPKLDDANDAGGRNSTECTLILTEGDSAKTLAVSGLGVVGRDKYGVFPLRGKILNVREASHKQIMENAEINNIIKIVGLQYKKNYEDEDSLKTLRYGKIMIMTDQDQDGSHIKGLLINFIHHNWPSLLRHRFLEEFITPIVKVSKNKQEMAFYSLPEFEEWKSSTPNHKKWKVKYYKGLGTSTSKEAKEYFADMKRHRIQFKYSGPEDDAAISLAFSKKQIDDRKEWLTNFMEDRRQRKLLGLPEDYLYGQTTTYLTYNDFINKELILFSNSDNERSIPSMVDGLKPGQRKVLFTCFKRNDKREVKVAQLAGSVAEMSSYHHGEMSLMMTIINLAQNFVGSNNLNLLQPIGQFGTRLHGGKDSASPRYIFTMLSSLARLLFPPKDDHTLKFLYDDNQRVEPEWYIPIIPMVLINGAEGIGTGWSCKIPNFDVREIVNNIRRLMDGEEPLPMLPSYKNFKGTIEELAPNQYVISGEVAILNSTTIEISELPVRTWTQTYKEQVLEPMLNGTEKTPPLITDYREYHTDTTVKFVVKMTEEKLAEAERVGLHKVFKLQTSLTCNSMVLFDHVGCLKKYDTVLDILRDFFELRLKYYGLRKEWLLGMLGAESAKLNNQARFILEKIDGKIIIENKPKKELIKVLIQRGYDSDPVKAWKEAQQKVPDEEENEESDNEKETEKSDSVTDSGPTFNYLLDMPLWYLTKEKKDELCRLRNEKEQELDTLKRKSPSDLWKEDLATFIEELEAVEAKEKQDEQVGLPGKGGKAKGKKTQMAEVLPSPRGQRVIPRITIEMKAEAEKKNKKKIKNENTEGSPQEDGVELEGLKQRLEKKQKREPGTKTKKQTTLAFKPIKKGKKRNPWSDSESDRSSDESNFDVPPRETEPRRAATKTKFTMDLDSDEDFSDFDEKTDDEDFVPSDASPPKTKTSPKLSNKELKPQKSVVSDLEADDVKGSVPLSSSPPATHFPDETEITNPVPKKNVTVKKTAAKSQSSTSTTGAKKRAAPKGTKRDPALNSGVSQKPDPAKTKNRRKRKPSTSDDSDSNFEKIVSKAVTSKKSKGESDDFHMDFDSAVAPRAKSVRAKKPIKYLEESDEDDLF

GI50 (A-431): 330 nM | inhibition [5]: Dose-dependent effect | Activity (Salmon testes DNA): Active | GI50 (HeLa [11]): 820 nM | inhibition [14]: Dose-dependent effect
Compound: COc1cc2c3sc4ccccc4c(=O)c3n(CCN(C)C)c2cc1OC
Activity [1]: inactive | GI50 (MSTO-211H): 310 nM | Activity (HeLa [2]): 2% | Activity [3]: Dose-dependent effect | Activity [4]: Active | Activity (HeLa [6]): 7.7% | viability at 80 µM (HeLa [7]): 43.8% | Activity (HeLa [8]): 31.5% | Activity (HeLa [9]): 8.6% | Activity (HeLa [10]): 17% | Activity (HeLa [12]): 2.7% | viability at 20 µM (HeLa [13]): 86.7%
